In one series the test system is SW480 (Homo sapiens). Put plainly: Cytotoxicity against human SW480 cells pre-incubated with CuCl2 for 60 mins followed by compound addition for 72 hrs by MTT assay.
Series [1] has as its system SW480. Put plainly: Induction of morphological changes in human SW480 cells assessed as induction of vesicular blebbing in cytosol at 2.5 uM incubated for 48 hrs by phase contrast microscopy. It counts as functional, cell-based.
Another series relates to HL-60. Briefly: Induction of intracellular ROS generation in human HL60 cells at 1 and 5 uM in presence of CuCl2 incubated for 30 mins by DCF-DA staining based fluorescence assay. The class given is functional, cell-based. In short, it runs like this: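 HL-60 cells (5 × 10^5 per sample, phenol-free Hanks balanced salt solution) were loaded with DCF-DA for 30 min. CuCl2 was added 15 min before the thiosemicarbazone, at a ligand:Cu ratio of 1:1 or 1:2. Drug exposure lasted a further 30 min, and mean fluorescence was read by flow cytometry. H2O2 (200 μM) served as control. Data are mean ± SD of three experiments.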

Series [2] deals with SW480. Put plainly: Induction of morphological changes in human SW480 cells assessed as induction of vacuoles at 2.5 uM incubated for 24 hrs by phase contrast microscopy. The class given is functional, cell-based. Put shortly: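 SW480 cells (MEM + 10% FCS) were treated for 24 h and then photographed at 400× magnification with an sCMOS camera on a fluorescence microscope to visualise cytoplasmic vacuoles.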

The test system of series [3] is SW480. Put plainly: Induction of morphological changes in human SW480 cells assessed as induction of massive cell flattening at 2.5 uM incubated for 48 hrs by phase contrast microscopy. It counts as functional, cell-based.
The next series can be described thus: physchem. The conditions noted are these: n-octanol/water, pH 7.4.

The source made the active and inactive calls. The calls are words filed in the database; no cut-off is given here.

As a reminder, the logD is lipophilicity at a set pH, counting ionised and neutral species. Higher therefore signals higher lipophilicity.

Consider `CN(C)C(=S)NN=C(c1ccccn1)c1ccccn1`, for which the result in the series on SW480 (Homo sapiens) was Active.
Take `CN(C)C(=S)N/N=C/c1ncccc1N(C)C`: the result with SW480 [1], with HL-60 and in the series on SW480 [2] was Active.
Turning to `CNc1cccnc1/C=N/N=C(/N)S`, in the series on SW480 [3], the outcome was Active.
Turning to `CN(C)C(=S)N/N=C/c1ncccc1N`, in the series on HL-60, the outcome was Active. The compound further returned a logD in “physchem” of 1.3.
Turning to `CNC(=S)N/N=C/c1ncccc1N(C)C`, the outcome in the series with SW480 [1], in the series with HL-60 and with SW480 (Homo sapiens) was Active. Moreover, the result with SW480 [3] was inactive.
Regarding `CN(C)c1cccnc1/C=N/NC(N)=S`, the outcome in the series on SW480 (Homo sapiens) was Active.
Turning to `CNc1cccnc1/C=N/NC(=S)N(C)C`, in the series on SW480 [3], the result was inactive. Besides, in the series on SW480 (Homo sapiens), the outcome was Active.
Turning to `NC(=S)N/N=C/c1ncccc1N`, the result in the series with HL-60 and with SW480 [3] was Active. For the same compound, the result in the series with SW480 (Homo sapiens) was inactive.
With `CNC(=S)N/N=C/c1ncccc1N`, in the series with SW480 [3], the result was Active.
